The structures appear in SMILES notation. Activity calls are given as the source filed them. The rule behind the calls is not given here.

The target in data set [1] is T1, Phosphatidylinositol 4,5-bisphosphate 3-kinase catalytic subunit beta isoform (Homo sapiens, UniProt P42338). In words: Inhibition of PI3Kbeta in human washed platelets assessed as suppression of ADP-induced platelet aggregation preincubated for 5 mins followed by ADP stimulation after 10 mins by light transmission aggregometric analysis. A digest of the protocol:
(§1)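 Washed human platelets in a conventional aggregometer. Aggregation induced by ADP; IC50 taken from the dose-response curve.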
Target sequence in this assay (P42338 whole entry, looked up, canonical isoform): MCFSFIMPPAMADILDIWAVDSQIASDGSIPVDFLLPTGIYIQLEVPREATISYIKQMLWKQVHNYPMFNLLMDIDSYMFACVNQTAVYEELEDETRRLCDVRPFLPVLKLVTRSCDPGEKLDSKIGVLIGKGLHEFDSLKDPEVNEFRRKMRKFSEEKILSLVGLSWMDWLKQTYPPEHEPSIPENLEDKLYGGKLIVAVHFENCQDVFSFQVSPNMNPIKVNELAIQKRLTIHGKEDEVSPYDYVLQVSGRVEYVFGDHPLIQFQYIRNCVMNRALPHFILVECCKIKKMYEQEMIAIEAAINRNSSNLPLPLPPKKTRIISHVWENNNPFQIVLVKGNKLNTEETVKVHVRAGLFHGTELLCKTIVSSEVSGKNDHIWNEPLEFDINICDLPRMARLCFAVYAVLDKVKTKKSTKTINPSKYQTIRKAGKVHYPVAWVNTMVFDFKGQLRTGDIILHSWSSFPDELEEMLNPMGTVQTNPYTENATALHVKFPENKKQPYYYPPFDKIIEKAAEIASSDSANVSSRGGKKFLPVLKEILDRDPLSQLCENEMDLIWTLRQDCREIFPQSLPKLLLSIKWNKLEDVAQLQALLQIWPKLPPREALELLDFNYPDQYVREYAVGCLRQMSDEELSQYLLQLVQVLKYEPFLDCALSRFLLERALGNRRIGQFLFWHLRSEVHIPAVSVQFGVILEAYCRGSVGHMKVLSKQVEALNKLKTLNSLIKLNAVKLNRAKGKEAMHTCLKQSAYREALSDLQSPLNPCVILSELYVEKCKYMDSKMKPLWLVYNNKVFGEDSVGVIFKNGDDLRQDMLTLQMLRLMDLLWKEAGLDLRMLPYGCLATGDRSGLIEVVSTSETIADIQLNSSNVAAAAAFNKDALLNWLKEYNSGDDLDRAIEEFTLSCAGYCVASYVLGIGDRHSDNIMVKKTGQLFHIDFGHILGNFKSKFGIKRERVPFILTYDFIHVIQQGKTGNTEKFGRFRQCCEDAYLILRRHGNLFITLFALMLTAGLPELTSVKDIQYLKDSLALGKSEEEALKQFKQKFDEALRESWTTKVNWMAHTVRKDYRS

The nature of data set [2]: Inhibition of PI3Kbeta in human washed platelets assessed as suppression of TRAP-induced platelet aggregation at 10 to 1000 nM preincubated for 5 mins followed by TRAP stimulation after 10 mins by light transmission aggregometric analysis.
In data set [3] the target is T1, Phosphatidylinositol 4,5-bisphosphate 3-kinase catalytic subunit beta isoform. The data set can be described thus: Inhibition of PI3Kbeta (unknown origin) expressed in baculovirus-infected fall armyworm sf21 cells co-expressing p85 by kinase-glo luminescence assay. A digest of the protocol: (§2)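 Recombinant p110 isoforms made by baculovirus in Sf21 cells. Kinase activity read by Kinase-Glo luminescence at 10 µM ATP. IC50 taken as the mean of at least two duplicate experiments.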
In general terms: Kinase-Glo measures the ATP left after a reaction by luminescence.
Target sequence in this assay (P42338 whole entry, canonical isoform): as the sequence (P42338 whole entry, looked up, canonical isoform) above

Data set [4] concerns the target T2, Phosphatidylinositol 4,5-bisphosphate 3-kinase catalytic subunit delta isoform (Homo sapiens, UniProt O00329).
T2 sequence (O00329 whole entry): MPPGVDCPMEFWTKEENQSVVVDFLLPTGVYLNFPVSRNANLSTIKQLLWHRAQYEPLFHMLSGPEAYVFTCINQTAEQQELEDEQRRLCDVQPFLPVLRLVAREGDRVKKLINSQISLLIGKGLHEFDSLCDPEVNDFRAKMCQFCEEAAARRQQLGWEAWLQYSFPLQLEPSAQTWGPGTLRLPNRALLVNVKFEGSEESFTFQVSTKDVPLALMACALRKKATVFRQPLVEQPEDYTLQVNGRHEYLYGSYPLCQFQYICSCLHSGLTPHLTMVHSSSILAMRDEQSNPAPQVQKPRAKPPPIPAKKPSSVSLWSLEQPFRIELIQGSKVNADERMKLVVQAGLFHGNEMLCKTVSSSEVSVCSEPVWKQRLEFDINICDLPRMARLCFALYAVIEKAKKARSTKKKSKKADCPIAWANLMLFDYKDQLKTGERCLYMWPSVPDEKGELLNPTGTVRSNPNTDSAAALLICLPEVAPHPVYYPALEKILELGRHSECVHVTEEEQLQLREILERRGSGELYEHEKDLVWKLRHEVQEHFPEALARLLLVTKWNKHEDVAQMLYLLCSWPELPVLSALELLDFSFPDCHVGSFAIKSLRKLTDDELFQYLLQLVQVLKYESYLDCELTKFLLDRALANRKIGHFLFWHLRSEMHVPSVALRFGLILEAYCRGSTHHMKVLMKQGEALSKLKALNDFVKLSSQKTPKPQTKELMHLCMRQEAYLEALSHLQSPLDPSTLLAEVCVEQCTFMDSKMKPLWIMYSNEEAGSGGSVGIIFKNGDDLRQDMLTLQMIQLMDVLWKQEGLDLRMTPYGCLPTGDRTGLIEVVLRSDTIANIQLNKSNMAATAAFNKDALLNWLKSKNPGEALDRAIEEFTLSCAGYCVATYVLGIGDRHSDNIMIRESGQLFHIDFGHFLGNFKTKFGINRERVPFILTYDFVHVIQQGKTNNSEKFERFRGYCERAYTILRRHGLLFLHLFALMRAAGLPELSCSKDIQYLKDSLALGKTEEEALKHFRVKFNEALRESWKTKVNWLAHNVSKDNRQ
In words: Inhibition of PI3Kdelta (unknown origin) expressed in baculovirus-infected fall armyworm sf21 cells co-expressing p85 by kinase-glo luminescence assay. The procedure, abridged: as §2

The target in data set [5] is T1, Phosphatidylinositol 4,5-bisphosphate 3-kinase catalytic subunit beta isoform. The data set can be described thus: Inhibition of PI3Kbeta in human washed platelets assessed as suppression of ADP-induced platelet aggregation at 1 to 1000 nM preincubated for 5 mins followed by ADP stimulation after 10 mins by light transmission aggregometric analysis. A digest of the protocol:
as §1
Target sequence in this assay (P42338 whole entry, looked up, canonical isoform): as the sequence (P42338 whole entry, looked up, canonical isoform) above

The target is the same in data set [6]. The data set can be described thus: Inhibition of PI3Kbeta in human washed platelets assessed as suppression of ADP-induced platelet aggregation at 0.5 uM preincubated for 5 mins followed by 25 uM ADP stimulation after 10 mins by light transmission aggregometric analysis. The procedure, abridged:
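Washed human platelets in an aggregometer. Inhibitor at 0.5 µM. Aggregation induced by 5, 10 or 25 µM ADP; percent inhibition read.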
Target sequence in this assay (P42338 whole entry, looked up, canonical isoform): as the sequence (P42338 whole entry, looked up, canonical isoform) above

Data set [7] has as its system Platelet. The data set can be described thus: Antiplatelet activity against human washed platelets assessed as reduction in shear-induced stationary platelet adhesionto vWF matrix at 2 uM preincubated for 5 mins followed by blood perfusion after 4 mins. The format is functional, cell-based. The procedure, abridged:
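Human whole blood, anticoagulated, perfused over a vWf matrix at 1800 s^-1 for 4 min; stationary platelet adhesion scored. Vehicle DMSO 0.25% taken as 100%. Drug tested up to 5 µM. t test against 0.1 µM drug.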

Data set [8] is described as follows: Drug level in iv dosed rat serum after 5 mins by LC-MS analysis. It is filed as ADME, organism-based. As to conditions: read-out: Drug uptake.
Data set [9] is described as follows: Drug level in iv dosed rat serum after 60 mins by LC-MS analysis. It is filed as ADME, organism-based. As to conditions: read-out: Drug uptake.
The test system of data set [10] is Platelet. In words: […] activity in human washed platelets assessed as […] ADP-induced platelet aggregation at 10 to 1000 nM preincubated for 5 mins followed by ADP stimulation after 10 mins by light transmission aggregometric analysis. It is filed as functional, cell-based.

Consider `O=C([C@@H]1CCCN1)N1CCN(c2nc(N3CCOCC3)nc(-n3c(C(F)F)nc4ccccc43)n2)CC1`, for which, in data set [1], the inhibition entry was “Dose-dependent effect”. In addition, the inhibition result in data set [2] is “Active”.
Take `CC(C)C[C@H](N)CC(=O)N1CCN(c2nc(N3CCOCC3)nc(-n3c(C(F)F)nc4ccccc43)n2)CC1`: the IC50 – broadly, the concentration that inhibits the measured activity by half – is more than 10 µM in [3] and 9.1 µM in data set [4].
With `NCC(=O)NCC1CCN(c2nc(N3CCOCC3)nc(-n3c(C(F)F)nc4ccccc43)n2)CC1`, in [3], the midpoint of inhibition, the IC50, lay at 0.428 µM.
For the compound `C[C@H](N)C(=O)N1CCN(c2nc(N3CCOCC3)nc(-n3c(C(F)F)nc4ccccc43)n2)CC1`, the inhibition result in [5] was “Active”.
In turn, `NCC(=O)NC1CCN(c2nc(N3CCOCC3)nc(-n3c(C(F)F)nc4ccccc43)n2)CC1` returned an IC50 in [3] of 1.33 µM.
The same measure, in the same setting: as for `NCC(=O)NC1CCCN(c2nc(N3CCOCC3)nc(-n3c(C(F)F)nc4ccccc43)n2)C1` (stereo not drawn), the figure is 1.21 µM.
In the case of `NC1CCCN(c2nc(N3CCOCC3)nc(-n3c(C(F)F)nc4ccccc43)n2)C1` (stereo not drawn), in data set [3], inhibition was half-maximal at 0.554 µM (IC50).
Still for that read-out and setting: the same measure for `O=C(C1CCCN1)N1CCC(c2nc(N3CCOCC3)nc(-n3c(C(F)F)nc4ccccc43)n2)CC1` (single isomer, unassigned): 2 µM.
Turning to `NCCC1CCN(c2nc(N3CCOCC3)nc(-n3c(C(F)F)nc4ccccc43)n2)CC1`, the figures for the IC50 in data set [3] and in data set [4] were 0.19 µM and 1 µM, respectively. Besides, the inhibition result in [5] and in [2] was “Active” throughout.
As for `CC(=O)NC1CCN(c2nc(N3CCOCC3)nc(-n3c(C(F)F)nc4ccccc43)n2)CC1`, the concentration for half-maximal inhibition (IC50) in [3] came to 0.521 µM.
`O=C([C@H]1CCCN1)N1CCN(c2nc(N3CCOCC3)nc(-n3c(C(F)F)nc4ccccc43)n2)CC1`: the IC50 was 0.036 µM in data set [3] and 0.012 µM in data set [4]. Moreover, the inhibition entry in data set [1] was “Dose-dependent effect”. The inhibition result in [2] is “Active”.
`NCC1CCN(c2nc(N3CCOCC3)nc(-n3c(C(F)F)nc4ccccc43)n2)CC1` gave an IC50 in [3] of 0.811 µM.
Regarding `FC(F)c1nc2ccccc2n1-c1nc(NC2CCNCC2)nc(N2CCOCC2)n1`, inhibition in data set [3] was half-maximal at 2.11 µM (IC50).
Turning to `NCC(=O)N1CCC(c2nc(N3CCOCC3)nc(-n3c(C(F)F)nc4ccccc43)n2)CC1`, the values for the IC50 in data set [3] and in [4] were 0.36 µM and 0.12 µM, respectively.
Taken in the same sequence, the figures for `C[C@@H](N)C(=O)N1CCC(c2nc(N3CCOCC3)nc(-n3c(C(F)F)nc4ccccc43)n2)CC1` were 3.2 µM and 0.74 µM.
Taken in the same sequence, the figures for `N[C@@H](CC(=O)N1CCN(c2nc(N3CCOCC3)nc(-n3c(C(F)F)nc4ccccc43)n2)CC1)c1ccccc1` were 1.8 µM and 17 µM.
Taken in the same sequence, the figures for `O=C(C1CCNCC1)N1CCN(c2nc(N3CCOCC3)nc(-n3c(C(F)F)nc4ccccc43)n2)CC1` were 3.21 µM and 0.33 µM.
For `Cc1cc(C(C)Nc2ccccc2)c2nc(N3CCOCC3)cc(=O)n2c1` (stereo not drawn), the inhibition result in data set [6] and in data set [7] was “Active” in each case. Further, the concentration at 5 min in data set [8] amounted to 2000 nM. Besides, the concentration at 1 h in [9] came out at 200 nM.
In the case of `C[C@H](N)C(=O)N1CCC(c2nc(N3CCOCC3)nc(-n3c(C(F)F)nc4ccccc43)n2)CC1`, the half-inhibitory concentration (IC50) in [3] amounted to 0.54 µM; in [4], 1.09 µM.
The compound `NCC(=O)N1CCC(Nc2nc(N3CCOCC3)nc(-n3c(C(F)F)nc4ccccc43)n2)CC1` showed a concentration for half-maximal inhibition (IC50) in [3] of 1.06 µM.
Regarding `NCCCC[C@H](N)C(=O)N1CCN(c2nc(N3CCOCC3)nc(-n3c(C(F)F)nc4ccccc43)n2)CC1`, in [10], the result was Active.
Turning to `NC1CCN(c2nc(N3CCOCC3)nc(-n3c(C(F)F)nc4ccccc43)n2)CC1`, 0.955 µM corresponded to half-maximal inhibition in data set [3] (IC50).

(Values after ChEMBL document CHEMBL3865805, “Discovery and antiplatelet activity of a selective PI3Kβ inhibitor (MIPS-9922)” (Eur J Med Chem, 2016).)
